Results: article PMC3133600 (Journal of the American Chemical Society, 2011)
Where two headings read alike, the source gives them in different places.

What was measured:
[1] = test system: H3K4me3 and H3K9me3 levels in KYSE150 cells; type: cell-based
Procedure, shortened: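 KYSE150 cells were immunostained for H3K4me3 and H3K9me3 in a quantitative image-based assay. Image quantification gave half-maximal effective concentrations for each mark.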

[2] = test system: H3K4me3 and H3K9me3 levels in MCF7 cells; type: cell-based, human
[3] = test system: UTX-targeted genes Myog and CKm in C2C12 cells; test: RT-PCR of UTX-targeted genes during myogenesis; type: cell-based; settings: differentiating C2C12 myoblast, 1, 2 and 4 μM, 6 days
Procedure, shortened: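 Differentiating C2C12 myoblasts were given DMSO or test compound (1, 2, 4 μM) in differentiation media. mRNA was collected after 6 days, and RT-PCR measured Myog and Ckm.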

C2C12 cells = test: Myotube formation in C2C12 cells; type: cell-based; settings: C2C12 cells in differentiation media, 6 days
Procedure, shortened: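 C2C12 cells in differentiation media were given DMSO or test compound at 1, 2 or 4 μM. After 6 days they were immunostained with anti-myosin heavy chain antibody plus DAPI. MHC-positive myotubes were scored from the images.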

[4] = test system: HIF-1α levels in MCF7 cells; test: Cellular HIF-1α levels; type: cell-based, human; settings: 24 hours
human JMJD2C(1–420) = target: T1, human JMJD2C(1–420) (Homo sapiens, UniProt Q9H3R0); type: biochemical; settings: at up to 50 μM, the highest concentration tested
T1 sequence (Q9H3R0 1-420): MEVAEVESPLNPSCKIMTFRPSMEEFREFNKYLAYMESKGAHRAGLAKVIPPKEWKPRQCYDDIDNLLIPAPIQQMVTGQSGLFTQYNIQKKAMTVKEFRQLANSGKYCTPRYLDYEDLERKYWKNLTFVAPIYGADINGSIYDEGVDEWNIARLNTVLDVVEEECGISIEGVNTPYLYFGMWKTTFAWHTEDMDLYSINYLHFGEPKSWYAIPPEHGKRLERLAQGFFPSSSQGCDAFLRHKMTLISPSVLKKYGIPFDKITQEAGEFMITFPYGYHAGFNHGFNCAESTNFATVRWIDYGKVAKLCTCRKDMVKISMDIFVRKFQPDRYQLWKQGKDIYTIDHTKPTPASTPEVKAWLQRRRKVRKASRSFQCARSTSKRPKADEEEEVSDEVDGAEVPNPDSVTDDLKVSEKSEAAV

[5] = test system: class I or class II HDACs; test: HDAC enzyme inhibition in vitro; type: biochemical; settings: at up to 50 μM, the highest concentration tested
[6] = target: T2, JMJD2A (H3K9me3 and H3K36me3 demethylase) (Homo sapiens, UniProt O75164); test: JMJD2A enzyme inhibition in vitro; type: biochemical; settings: at up to 50 μM, the highest concentration tested
T2 sequence (O75164 1-1064): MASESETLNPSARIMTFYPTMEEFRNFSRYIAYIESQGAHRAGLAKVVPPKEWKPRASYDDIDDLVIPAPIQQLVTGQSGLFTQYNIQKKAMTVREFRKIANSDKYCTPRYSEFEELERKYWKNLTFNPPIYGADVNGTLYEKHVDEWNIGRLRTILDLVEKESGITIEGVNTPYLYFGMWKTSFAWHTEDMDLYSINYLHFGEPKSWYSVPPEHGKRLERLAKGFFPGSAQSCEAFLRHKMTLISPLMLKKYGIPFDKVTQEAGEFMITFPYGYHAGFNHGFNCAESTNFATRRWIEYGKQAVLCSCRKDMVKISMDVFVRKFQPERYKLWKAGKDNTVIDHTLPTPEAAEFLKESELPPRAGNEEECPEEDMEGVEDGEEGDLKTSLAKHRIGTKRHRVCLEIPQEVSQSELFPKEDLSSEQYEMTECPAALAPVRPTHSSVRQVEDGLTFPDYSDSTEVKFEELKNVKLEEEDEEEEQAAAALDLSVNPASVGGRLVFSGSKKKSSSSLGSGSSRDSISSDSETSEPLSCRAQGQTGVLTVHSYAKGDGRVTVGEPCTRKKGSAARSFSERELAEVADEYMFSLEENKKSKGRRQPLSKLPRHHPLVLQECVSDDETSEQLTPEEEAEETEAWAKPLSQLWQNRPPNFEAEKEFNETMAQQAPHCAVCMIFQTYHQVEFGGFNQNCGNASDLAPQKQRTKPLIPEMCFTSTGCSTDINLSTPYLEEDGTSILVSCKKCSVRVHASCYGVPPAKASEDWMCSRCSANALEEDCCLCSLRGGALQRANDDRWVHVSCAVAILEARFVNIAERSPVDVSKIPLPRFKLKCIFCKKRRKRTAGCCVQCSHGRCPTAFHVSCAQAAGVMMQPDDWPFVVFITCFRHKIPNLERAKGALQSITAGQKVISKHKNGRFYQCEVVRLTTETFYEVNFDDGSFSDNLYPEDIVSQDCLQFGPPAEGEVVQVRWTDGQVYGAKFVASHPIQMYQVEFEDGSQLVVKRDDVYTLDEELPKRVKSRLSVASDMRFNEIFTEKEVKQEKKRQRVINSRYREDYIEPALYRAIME

[7] = test system: histone methylation marks in KYSE150 cells; test: Western blotting of histone methylation marks in KYSE150 cells; type: cell-based; settings: 48 hours
Procedure, shortened: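 KYSE150 cells received DMSO, DFO 150 μM or DMOG 1 mM as positive controls for Fe²⁺/α-ketoglutarate hydroxylase inhibition, or test compound at 5, 10 or 15 μM, for 48 h. Histone methylation marks were assessed by Western blot, with histone levels based on coomassie stain.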

[8] = test system: JMJD2C-sensitive oesophageal carcinoma cell line KYSE150; test: KYSE150 growth inhibition assay; type: cell-based; settings: read-out: GI50, KYSE150 cell growth; treatment for 48 hours
[9] = target: FAD-dependent demethylase, LSD1 (Homo sapiens, UniProt O60341); test: LSD1 enzyme inhibition in vitro; type: biochemical; settings: at up to 50 μM, the highest concentration tested
[10] = Stability in KYSE150 cell growth media; type: in vitro ADME; settings: 37 °C, 48 hours, extraction with 3:1 chloroform:isopropanol
[11] = test system: JMJD2C(1–420)-GFP fusion protein in HeLa cells; test: H3K9me3 immunostaining in HeLa cells ectopically expressing JMJD2C; type: cell-based, human; settings: 10 μM, 48 hours
Procedure, shortened: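 HeLa cells were transfected with JMJD2C(1–420)-GFP, then treated with DMSO or 10 μM test compound. After 48 h they were immunostained with anti-H3K9me3 antibody and DAPI nuclear stain. H3K9me3 was compared in GFP-transfected cells.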

[12] = DFO at 150 μM, DMOG at 1 and 2 mM

| EC50 ([1]; read-out: EC50 for H3K4me3) [µM] | EC50 ([1]; read-out: EC50 for H3K9me3) [µM] | EC50 ([2]; read-out: EC50 for H3K4me3) [µM] | EC50 ([2]; read-out: EC50 for H3K9me3) [µM] | inhibition of enzymatic activity of JMJD2C (human JMJD2C(1–420)) | inhibition of enzymatic activity of HDACs [5] | inhibition of enzymatic activity of JMJD2A [6] | GI50 [8] [µM] | inhibition of enzymatic activity of LSD1 [9] | Structure (SMILES) | increase of the H3K9me3 mark [1] [fold] | increase of the H3K9me3 mark [2] [fold] | expression of UTX-targeted genes Myog and CKm (RT-PCR) [3] | concentration sufficient to prevent the formation of MHC-positive myotubes (C2C12 cells) [µM] | cellular HIF-1α levels ([4]; at up to 15 μM, the highest concentration tested) | methylation of H3K4, H3K9, H3K27 and H3K36 (Western blotting) ([7]; KYSE150 cells, 5, 10 and 15 μM, concentration-dependent) | cellular levels of H3K79me3 and H4K20me3 ([7]; KYSE150 cells) | recovered unchanged after incubation in cell growth media [10] [%] | reduction of H3K9me3 level by JMJD2C(1–420)-GFP [11] | cellular HIF-1α levels [4, 12] |
| --- | --- | --- | --- | --- | --- | --- | --- | --- | --- | --- | --- | --- | --- | --- | --- | --- | --- | --- | --- |
| 10.3 | 8.6 | 6.7 | 6.3 | does not inhibit | does not inhibit | does not inhibit | ~5.1 | does not inhibit | COC(=O)/C=C/C(=O)N(O)CCCCNCc1ccc(COC(=O)Nc2cccc3ccccc23)cc1 [Methylstat, methylstat] | 10.8 | 4.5 | loss of expression | 2 | did not affect | induces hypermethylation | induces increased cellular levels | 88 | reversed | – |
| – | – | – | – | – | – | – | – | – | CC(=O)N(O)CCCCCNC(=O)CCC(=O)N(O)CCCCCNC(=O)CCC(=O)N(O)CCCCCN [DFO, desferoxamine] | – | – | – | – | – | – | – | – | – | significantly increased |
| – | – | – | – | – | – | – | – | – | COC(=O)CNC(=O)C(=O)OC [DMOG] | – | – | – | – | – | – | – | – | – | significantly increased |
